Publication PMC6247064 (Cancer Science, 2018)

Tested on: Japanese patients with advanced solid tumors
Assay: Phase 1 study: safety, tolerability, DLT and treatment-emergent adverse events
Format: in vivo, human
How it was run: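 Open-label single-arm dose levels of 80 or 105 mg/m2 IV were given on day 1 of 14-day cycles, with at most 6 patients per level. Adverse events were graded by CTCAE v4.03. DLTs were related events in cycle 1 meeting predefined hematologic or nonhematologic criteria. Tolerability required a cycle 1 DLT rate <33%. Primary G-CSF prophylaxis was barred during DLT evaluation; G-CSF was allowed for treatment-emergent neutropenia and as secondary prophylaxis.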

COc1cccc(OCCCN)c1-c1cc(Nc2cnc(C#N)cn2)n[nH]1 [Prexasertib]
Serious AE reported in one patient (80 mg/m^2, 2 (anemia and thrombocytopenia) related to study treatment, constipation not): 3 serious AE | TEAE related to study treatment: Anemia (80 mg/m^2 N = 6, Any grade): 3 (50.0) n (%) | TEAE related to study treatment: Any (80 mg/m^2 N = 6, Any grade): 6 (100) n (%) | TEAE related to study treatment: Atrial fibrillation (80 mg/m^2 N = 6, Any grade): 1 (16.7) n (%) | TEAE related to study treatment: Constipation (80 mg/m^2 N = 6, Any grade): 2 (33.3) n (%) | TEAE related to study treatment: ECG QT prolonged (80 mg/m^2 N = 6, Any grade): 2 (33.3) n (%) | TEAE related to study treatment: Fatigue (80 mg/m^2 N = 6, Any grade): 1 (16.7) n (%) | TEAE related to study treatment: Febrile neutropenia (80 mg/m^2 N = 6, Any grade): 1 (16.7) n (%) | TEAE related to study treatment: Headache (80 mg/m^2 N = 6, Any grade): 0 n (%) | TEAE related to study treatment: Hypocalcemia (80 mg/m^2 N = 6, Any grade): 0 n (%) | TEAE related to study treatment: Leukopenia (80 mg/m^2 N = 6, Any grade): 6 (100) n (%) | TEAE related to study treatment: Lung infection (80 mg/m^2 N = 6, Any grade): 1 (16.7) n (%) | TEAE related to study treatment: Lymphocytopenia (80 mg/m^2 N = 6, Any grade): 2 (33.3) n (%) | TEAE related to study treatment: Nausea (80 mg/m^2 N = 6, Any grade): 2 (33.3) n (%) | TEAE related to study treatment: Neutropenia (80 mg/m^2 N = 6, Any grade): 5 (83.3) n (%) | TEAE related to study treatment: Pyrexia (80 mg/m^2 N = 6, Any grade): 1 (16.7) n (%) | TEAE related to study treatment: Rash (80 mg/m^2 N = 6, Any grade): 1 (16.7) n (%) | TEAE related to study treatment: Rash maculopapular (80 mg/m^2 N = 6, Any grade): 1 (16.7) n (%) | TEAE related to study treatment: SVE (supraventricular extrasystoles) (80 mg/m^2 N = 6, Any grade): 1 (16.7) n (%) | TEAE related to study treatment: Stomatitis (80 mg/m^2 N = 6, Any grade): 1 (16.7) n (%) | TEAE related to study treatment: Thrombocytopenia (80 mg/m^2 N = 6, Any grade): 4 (66.7) n (%) | TEAE related to study treatment: Anemia (80 mg/m^2 N = 6, Grade 3): 1 (16.7) n (%) | TEAE related to study treatment: Any (80 mg/m^2 N = 6, Grade 3): 2 (33.3) n (%) | TEAE related to study treatment: Atrial fibrillation (80 mg/m^2 N = 6, Grade 3): 0 n (%) | TEAE related to study treatment: Constipation (80 mg/m^2 N = 6, Grade 3): 0 n (%) | TEAE related to study treatment: ECG QT prolonged (80 mg/m^2 N = 6, Grade 3): 0 n (%) | TEAE related to study treatment: Fatigue (80 mg/m^2 N = 6, Grade 3): 0 n (%) | TEAE related to study treatment: Febrile neutropenia (80 mg/m^2 N = 6, Grade 3): 0 n (%) | TEAE related to study treatment: Headache (80 mg/m^2 N = 6, Grade 3): 0 n (%) | TEAE related to study treatment: Hypocalcemia (80 mg/m^2 N = 6, Grade 3): 0 n (%) | TEAE related to study treatment: Leukopenia (80 mg/m^2 N = 6, Grade 3): 1 (16.7) n (%) | TEAE related to study treatment: Lung infection (80 mg/m^2 N = 6, Grade 3): 0 n (%) | TEAE related to study treatment: Lymphocytopenia (80 mg/m^2 N = 6, Grade 3): 1 (16.7) n (%) | TEAE related to study treatment: Nausea (80 mg/m^2 N = 6, Grade 3): 0 n (%) | TEAE related to study treatment: Neutropenia (80 mg/m^2 N = 6, Grade 3): 1 (16.7) n (%) | TEAE related to study treatment: Pyrexia (80 mg/m^2 N = 6, Grade 3): 0 n (%) | TEAE related to study treatment: Rash (80 mg/m^2 N = 6, Grade 3): 0 n (%) | TEAE related to study treatment: Rash maculopapular (80 mg/m^2 N = 6, Grade 3): 0 n (%) | TEAE related to study treatment: SVE (supraventricular extrasystoles) (80 mg/m^2 N = 6, Grade 3): 0 n (%) | TEAE related to study treatment: Stomatitis (80 mg/m^2 N = 6, Grade 3): 0 n (%) | TEAE related to study treatment: Thrombocytopenia (80 mg/m^2 N = 6, Grade 3): 2 (33.3) n (%) | TEAE related to study treatment: Anemia (80 mg/m^2 N = 6, Grade 3 + 4): 2 (33.3) n (%) | TEAE related to study treatment: Any (80 mg/m^2 N = 6, Grade 3 + 4): 6 (100) n (%) | TEAE related to study treatment: Atrial fibrillation (80 mg/m^2 N = 6, Grade 3 + 4): 0 n (%) | TEAE related to study treatment: Constipation (80 mg/m^2 N = 6, Grade 3 + 4): 0 n (%) | TEAE related to study treatment: ECG QT prolonged (80 mg/m^2 N = 6, Grade 3 + 4): 0 n (%) | TEAE related to study treatment: Fatigue (80 mg/m^2 N = 6, Grade 3 + 4): 0 n (%) | TEAE related to study treatment: Febrile neutropenia (80 mg/m^2 N = 6, Grade 3 + 4): 1 (16.7) n (%) | TEAE related to study treatment: Headache (80 mg/m^2 N = 6, Grade 3 + 4): 0 n (%) | TEAE related to study treatment: Hypocalcemia (80 mg/m^2 N = 6, Grade 3 + 4): 0 n (%) | TEAE related to study treatment: Leukopenia (80 mg/m^2 N = 6, Grade 3 + 4): 4 (66.7) n (%) | TEAE related to study treatment: Lung infection (80 mg/m^2 N = 6, Grade 3 + 4): 0 n (%) | TEAE related to study treatment: Lymphocytopenia (80 mg/m^2 N = 6, Grade 3 + 4): 1 (16.7) n (%) | TEAE related to study treatment: Nausea (80 mg/m^2 N = 6, Grade 3 + 4): 0 n (%) | TEAE related to study treatment: Neutropenia (80 mg/m^2 N = 6, Grade 3 + 4): 4 (66.7) n (%) | TEAE related to study treatment: Pyrexia (80 mg/m^2 N = 6, Grade 3 + 4): 0 n (%) | TEAE related to study treatment: Rash (80 mg/m^2 N = 6, Grade 3 + 4): 0 n (%) | TEAE related to study treatment: Rash maculopapular (80 mg/m^2 N = 6, Grade 3 + 4): 0 n (%) | TEAE related to study treatment: SVE (supraventricular extrasystoles) (80 mg/m^2 N = 6, Grade 3 + 4): 0 n (%) | TEAE related to study treatment: Stomatitis (80 mg/m^2 N = 6, Grade 3 + 4): 0 n (%) | TEAE related to study treatment: Thrombocytopenia (80 mg/m^2 N = 6, Grade 3 + 4): 3 (50.0) n (%) | TEAE related to study treatment: Anemia (80 mg/m^2 N = 6, Grade 4): 1 (16.7) n (%) | TEAE related to study treatment: Any (80 mg/m^2 N = 6, Grade 4): 4 (66.7) n (%) | TEAE related to study treatment: Atrial fibrillation (80 mg/m^2 N = 6, Grade 4): 0 n (%) | TEAE related to study treatment: Constipation (80 mg/m^2 N = 6, Grade 4): 0 n (%) | TEAE related to study treatment: ECG QT prolonged (80 mg/m^2 N = 6, Grade 4): 0 n (%) | TEAE related to study treatment: Fatigue (80 mg/m^2 N = 6, Grade 4): 0 n (%)
